pIC50: −log10 of the molar value.
Experiments:
JAR [1] = experiment: Induction of PIG3 production in JAR cells at 1.1 uM; format: functional, Homo sapiens
How it was run: (§1)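 JAR cells were treated with compound at 1.1, 3.3, 10 or 30 μM. PIG-3 protein was measured by ELISA and normalized to cellular protein, reported as ng/mg.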

JAR [2] = experiment: Induction of PIG3 production in JAR cells at 3.3 uM; format: functional, Homo sapiens; how it was run: as §1
JAR [3] = experiment: Induction of PIG3 production in JAR cells at 10 uM; format: functional, Homo sapiens; how it was run: as §1
JAR [4] = experiment: Induction of PIG3 production in JAR cells at 30 uM; format: functional, Homo sapiens; how it was run: as §1
[5] = target: E3 ubiquitin-protein ligase Mdm2 (Homo sapiens, UniProt Q00987); experiment: Inhibition of p53-Hdm2 interaction by FP assay
E3 ubiquitin-protein ligase Mdm2, sequence (Q00987 whole entry): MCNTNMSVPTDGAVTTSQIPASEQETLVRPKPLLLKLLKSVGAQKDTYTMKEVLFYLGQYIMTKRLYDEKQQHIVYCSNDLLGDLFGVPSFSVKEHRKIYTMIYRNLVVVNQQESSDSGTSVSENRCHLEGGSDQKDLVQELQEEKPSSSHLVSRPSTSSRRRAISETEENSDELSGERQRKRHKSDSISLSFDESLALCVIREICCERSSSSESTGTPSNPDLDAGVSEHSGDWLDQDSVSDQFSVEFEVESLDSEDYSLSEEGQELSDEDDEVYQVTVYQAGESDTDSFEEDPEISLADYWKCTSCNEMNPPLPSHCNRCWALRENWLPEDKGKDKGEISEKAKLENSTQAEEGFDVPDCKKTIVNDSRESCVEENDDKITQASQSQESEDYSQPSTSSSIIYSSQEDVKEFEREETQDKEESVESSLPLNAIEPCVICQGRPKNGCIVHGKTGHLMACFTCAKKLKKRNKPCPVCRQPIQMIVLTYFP

Row | Structure (SMILES) | Activity (JAR [1]) | Activity (JAR [2]) | Activity (JAR [3]) | Activity (JAR [4]) | pIC50 [5]
1 | CC(c1ccc(Cl)cc1N)N1C(=O)c2cc(I)ccc2N(CCCCC(=O)O)C(=O)[C@@H]1c1ccc(Cl)cc1 (stereo not given in full) | 44 ng/mg | 77 ng/mg |  |  | 
2 | Nc1cc(Cl)ccc1CN1C(=O)c2cc(I)ccc2N(CCCCC(=O)O)C(=O)[C@@H]1c1ccc(Cl)cc1 | 47 ng/mg | 74 ng/mg | 196 ng/mg |  | 
3 | C[C@H](c1cc(O)c(Cl)cc1N)N1C(=O)c2cc(I)ccc2N(CCN2CCOCC2)C(=O)[C@@H]1c1ccc(Cl)cc1 | 34 ng/mg | 54 ng/mg | 111 ng/mg |  | 
4 | COCCOCCN1C(=O)[C@H](c2ccc(Cl)cc2)N([C@H](C)c2ccc(Cl)cc2N)C(=O)c2cc(I)ccc21 | 78 ng/mg | 218 ng/mg | 375 ng/mg |  | 
5 | C[C@H](c1cc(F)c(Cl)cc1N)N1C(=O)c2cc(I)ccc2N(CCN2CCOCC2)C(=O)[C@@H]1c1ccc(Cl)cc1 | 37 ng/mg | 110 ng/mg | 313 ng/mg |  | 
6 | CN(C)CCCN1C(=O)[C@H](c2ccc(Cl)cc2)N(Cc2ccc(Cl)cc2N)C(=O)c2cc(I)ccc21 | 36 ng/mg | 68 ng/mg | -92 ng/mg |  | 
7 | C[C@H](c1ccc(Cl)cc1N)N1C(=O)c2cc(I)ccc2N(CCN2CCOCC2)C(=O)[C@@H]1c1ccc(Cl)cc1 | 79 ng/mg | 234 ng/mg | 395 ng/mg |  | 
8 | CN(C)CCCCN1C(=O)[C@H](c2ccc(Cl)cc2)N(Cc2ccc(Cl)cc2N)C(=O)c2cc(I)ccc21 | 32 ng/mg | 79 ng/mg | -136 ng/mg |  | 
9 | CC(c1ccc(Cl)cc1)N1C(=O)c2cc(I)ccc2N(CCCCC(=O)O)C(=O)[C@@H]1c1ccc(Cl)cc1 (stereo not given in full) | 60 ng/mg | 79.7 ng/mg | 208.7 ng/mg | 484.3 ng/mg | 
10 | CN1CCN(CCCCN2C(=O)[C@H](c3ccc(Cl)cc3)N(Cc3ccc(Cl)cc3N)C(=O)c3cc(I)ccc32)CC1 | 43 ng/mg | 125 ng/mg | 32 ng/mg |  | 
11 | Nc1cc(Cl)ccc1CN1C(=O)c2cc(I)ccc2N(CCCN2CCOCC2)C(=O)[C@@H]1c1ccc(Cl)cc1 | 55 ng/mg | 184 ng/mg | 375 ng/mg |  | 
12 | C=CCOc1cc(Cl)ccc1CN1C(=O)c2cc(I)ccc2N(CCOCCOC)C(=O)[C@@H]1c1ccc(Cl)cc1 |  |  |  |  | < 4.90
13 | CN1CCN(CCCN2C(=O)[C@H](c3ccc(Cl)cc3)N(Cc3ccc(Cl)cc3N)C(=O)c3cc(I)ccc32)CC1 | 57 ng/mg | 198 ng/mg | 385 ng/mg |  | 
14 | COCCOCCN1C(=O)[C@H](c2ccc(Cl)cc2)N(Cc2ccc(Cl)cc2O)C(=O)c2cc(I)ccc21 | 62.3 ng/mg | 74 ng/mg | 99 ng/mg |  | 

From ChEMBL document CHEMBL1138098, “Novel 1,4-benzodiazepine-2,5-diones as Hdm2 antagonists with improved cellular activity” (Bioorg Med Chem Lett, 2006)
